From ChEMBL document CHEMBL4041535, “Rational design, synthesis and in vitro evaluation of novel exo-methylene butyrolactone salicyloylamide as NF-κB inhibitor” (Bioorg Med Chem Lett, 2017) come the findings set out here.

Active and inactive are the calls of the source. No cut-off for these calls is given here.

Data set [1] deals with Transcription factor p65 (Mus musculus) (UniProt Q04207). Briefly: Inhibition of kappaB DNA binding to NFkappaB p65 in LPS-stimulated mouse RAW264.7 nuclear extract at 3 to 10 ug/ml after 15 mins by colorimetric method. The essentials: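 RAW264.7 cells stimulated with LPS 2 h to accumulate nuclear NF-κB. Nuclear extract prepared; compound added directly to extract. p65-κB DNA binding read with TransAM NF-κB p65 kit. Mean ± SD of 3 independent experiments.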

In another data set the test system is RAW264.7. Briefly: Cytotoxicity against mouse RAW264.7 cells assessed as reduction in cell viability up to 1 ug/ml after 24 hrs by MTT assay. Type of data set: cell-based. The following applies: raw264.7, 24 h. The essentials: (§1)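 Cells treated with compound 24 h; viability by MTT. Mean ± SD of 3 determinations.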
In data set [2] the target is Transcription factor p65 (Mus musculus) (UniProt Q04207). Briefly: Inhibition of LPS-induced NFkappaB p65 activation in mouse RAW264.7 cells at 0.3 to 1 ug/ml preincubated for 30 mins followed by LPS addition measured after 2 hrs by kappaB DNA binding based colorimetric method. Type of data set: cell-based. Put shortly: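 RAW264.7 cells given compound 30 min before LPS, stimulated 2 h. Nuclear extract prepared. p65 binding measured on κB DNA-coated dish with labeled p65 antibody (TransAM kit). Mean ± SD of 3 independent experiments.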

For data set [3] the target is unchanged. Briefly: Inhibition of LPS-induced NFkappaB p65-mediated iNOS induction in mouse RAW264.7 cells assessed as reduction in NO production preincubated for 30 mins followed by LPS addition measured after 24 hrs by Griess assay. It is filed as cell-based. The essentials:
(§2)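 RAW264.7 cells given compound 30 min before LPS, then incubated 24 h. Nitrite in medium measured by Griess assay. Mean ± SD of 3 determinations.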

Data set [4] shares this target. Briefly: Inhibition of LPS-induced NFkappaB p65-mediated iNOS mRNA expression in mouse RAW264.7 cells at 0.1 to 1 ug/ml preincubated for 30 mins followed by LPS addition measured after 24 hrs by qPCR method. It is filed as cell-based. The essentials: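 RAW264.7 cells incubated with compound plus LPS 24 h; iNOS mRNA detected by semi-quantitative PCR.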
Data set [5] shares this target. In words: Inhibition of LPS-induced NFkappaB p65-mediated IL-6 secretion in mouse RAW264.7 cells at 0.1 to 1 ug/ml preincubated for 30 mins followed by LPS addition measured after 24 hrs by ELISA. Type of data set: cell-based. The essentials: (§3)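 RAW264.7 cells given compound 30 min before LPS, then incubated 24 h. IL-6, IL-1β, TNF-α in medium quantified by ELISA. Mean ± SD of 3 determinations.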

For data set [6] the target is unchanged. In words: Inhibition of LPS-induced NFkappaB p65-mediated IL-1beta secretion in mouse RAW264.7 cells at 0.1 to 1 ug/ml preincubated for 30 mins followed by LPS addition measured after 24 hrs by ELISA. Type of data set: cell-based. Put shortly: as §3
Data set [7] shares this target. In words: Inhibition of LPS-induced NFkappaB p65-mediated TNF-alpha secretion in mouse RAW264.7 cells at 0.1 to 1 ug/ml preincubated for 30 mins followed by LPS addition measured after 24 hrs by ELISA. Type of data set: cell-based. Put shortly: as §3
For data set [8], the target named is Transcription factor p65 (Homo sapiens) (UniProt Q04206). Briefly: Inhibition of kappaB DNA binding to NFkappaB p65 in human ES2 nuclear extract at 3 to 10 ug/ml after 15 mins by colorimetric method. The essentials: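 Compound added directly to ES-2 nuclear extract. p65 binding to κB DNA-coated dish detected with labeled p65 antibody. Mean ± SD of 3 independent experiments.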

The nature of data set [9]: Cytotoxicity against human ES2 cells assessed as reduction in cell viability up to 30 ug/ml after 24 hrs by MTT assay. Type of data set: cell-based. The following applies: es2, 24 h. Put shortly: as §1
The target of data set [10] is Transcription factor p65 (Homo sapiens) (UniProt Q04206). Briefly: Inhibition of constitutively activated NFkappaB p65 in human ES2 cells at 3 to 10 ug/ml after 2 hrs by kappaB DNA binding based colorimetric method. It is filed as cell-based. Put shortly: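 ES-2 cells exposed to compound 2 h. Nuclear extract prepared. p65 binding to κB DNA-coated dish detected with labeled p65 antibody.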

For data set [11], the system named is ES2. In words: Antimigratory activity against human ES2 cells at 1 to 10 ug/ml after 24 hrs by radius 96-well migration assay. It is filed as functional, cell-based. The essentials: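 ES-2 cells treated 24 h; migration read by Radius 96-well cell migration assay. Mean ± SD of 3 determinations.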
Data set [12] concerns ES2. Briefly: Anti-invasive activity against human ES2 cells at 0.1 to 0.3 ug/ml after 24 hrs by Diff-Quick staining based matrigel chamber assay. It is filed as functional, cell-based. Put shortly:
(§4)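 ES-2 ovarian clear cell carcinoma cells exposed to compound 24 h; invasion through Matrigel chamber. Mean ± SD of 4 fields.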

The target of data set [13] is Transcription factor p65 (Homo sapiens) (UniProt Q04206). Briefly: Inhibition of NFkappaB p65 in human ES2 cells assessed as reduction in MMP2 secretion at 3 to 10 ug/ml after 24 hrs by ELISA. It is filed as cell-based. Put shortly:
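ES-2 cells incubated with compound 24 h; secreted MMP-2 in medium by ELISA. Mean ± SD of 3 determinations.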

For data set [14] the target is unchanged. Briefly: Inhibition of NFkappaB p65 in human ES2 cells assessed as reduction in MMP2 mRNA expression at 0.1 to 1 ug/ml after 24 hrs by qPCR method. Type of data set: cell-based. Put shortly: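 ES-2 cells incubated with compound 24 h; MMP-2 mRNA detected by semi-quantitative PCR.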
Data set [15] in a line: Chemical stability in PBS at 100 ug/ml up to 12 hrs at 37 degC by HPLC analysis. Type of data set: physicochemical. The following applies: buffer. Put shortly:
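Compound dissolved in PBS at 100 µg/ml, held at 37 °C for 0, 30 min, 1, 2, 6, 12 h. Extracted into ethyl acetate, dried, then quantified by HPLC. Column: ODS at 40 °C. Mobile phase: acetonitrile/0.1% ammonium acetate (22:78), 0.3 mL/min. UV detection at 254 nm. Mean ± SD of 3 determinations.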

In data set [16] the target is Transcription factor p65 (Mus musculus) (UniProt Q04207). In words: Inhibition of LPS-induced NFkappaB p65-mediated iNOS induction in mouse RAW264.7 cells assessed as reduction in NO production at 1 ug/ml using 12 hrs PBS incubated compound preincubated for 30 mins with cells followed by LPS addition measured after 24 hrs by Griess assay. Type of data set: cell-based. The essentials:
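Compound pre-incubated in PBS at 100 µg/ml, then added to RAW264.7 cells to give 1 µg/ml. LPS 10 ng/ml added 30 min later, 24 h. NO by Griess assay. Mean ± SD of 3 determinations.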

The target is the same in data set [17]. In words: Inhibition of LPS-induced NFkappaB p65-mediated iNOS induction in mouse RAW264.7 cells assessed as reduction in NO production at 0.3 to 10 ug/ml preincubated for 30 mins followed by LPS addition measured after 24 hrs by Griess assay. It is filed as cell-based. The essentials: as §2
Data set [18] concerns ES2. In words: Anti-invasive activity against human ES2 cells at 1 to 10 ug/ml after 24 hrs by Diff-Quick staining based matrigel chamber assay. Type of data set: functional, cell-based. Put shortly: as §4

Sequence of Transcription factor p65 (Mus musculus) (Q04207 whole entry): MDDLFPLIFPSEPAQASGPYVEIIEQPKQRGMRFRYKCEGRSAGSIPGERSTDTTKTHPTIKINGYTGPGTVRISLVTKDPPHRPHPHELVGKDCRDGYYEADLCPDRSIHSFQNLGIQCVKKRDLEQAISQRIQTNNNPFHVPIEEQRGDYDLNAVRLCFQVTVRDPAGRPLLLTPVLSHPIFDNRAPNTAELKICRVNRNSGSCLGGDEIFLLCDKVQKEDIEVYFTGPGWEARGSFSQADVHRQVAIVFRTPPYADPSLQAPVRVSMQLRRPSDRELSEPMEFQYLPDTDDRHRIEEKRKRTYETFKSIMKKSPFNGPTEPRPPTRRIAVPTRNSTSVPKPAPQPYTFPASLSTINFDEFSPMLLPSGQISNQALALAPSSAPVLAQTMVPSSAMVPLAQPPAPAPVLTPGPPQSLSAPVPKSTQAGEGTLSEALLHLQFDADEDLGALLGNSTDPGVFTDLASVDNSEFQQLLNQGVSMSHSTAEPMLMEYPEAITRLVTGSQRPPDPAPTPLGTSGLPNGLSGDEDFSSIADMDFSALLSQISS
Sequence of Transcription factor p65 (Homo sapiens) (Q04206 whole entry): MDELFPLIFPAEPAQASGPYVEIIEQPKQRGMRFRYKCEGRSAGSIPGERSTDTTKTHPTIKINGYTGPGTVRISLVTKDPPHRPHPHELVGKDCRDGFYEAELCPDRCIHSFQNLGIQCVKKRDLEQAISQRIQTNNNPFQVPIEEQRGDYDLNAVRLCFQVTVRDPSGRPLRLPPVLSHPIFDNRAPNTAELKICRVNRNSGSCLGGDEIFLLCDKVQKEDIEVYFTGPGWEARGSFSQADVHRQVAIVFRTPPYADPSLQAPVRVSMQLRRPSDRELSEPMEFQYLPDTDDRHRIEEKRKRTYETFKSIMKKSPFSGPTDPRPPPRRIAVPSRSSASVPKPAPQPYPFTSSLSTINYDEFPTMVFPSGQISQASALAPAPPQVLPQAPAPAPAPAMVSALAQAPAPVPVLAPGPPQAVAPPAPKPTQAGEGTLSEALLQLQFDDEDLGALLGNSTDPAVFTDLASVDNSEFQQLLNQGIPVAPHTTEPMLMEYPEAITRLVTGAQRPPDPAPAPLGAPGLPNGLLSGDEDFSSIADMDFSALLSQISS

Regarding `C=C1C(=O)OC[C@H]1NC(=O)c1ccccc1O`, the inhibition entry in [1], in data set [2], in [4], in [5], in data set [6] and in data set [7] was “Active” each time. Also, the inhibition entry (in data set [8]; in [10]; with ES2 [11]; in the data set on ES2 [12]; in [13]; in data set [14]) was “Active” throughout. Besides, the inhibition result in data set [16] is “Active”. The Activity result (in the data set on RAW264.7; in data set [9]) was “Non-Toxic” in each case. In [3], the inhibition result is “Dose-dependent effect”. Moreover, the Stability entry in [15] is “Stable”.

Take `O=C(NC1=CC(=O)[C@H]2O[C@H]2[C@H]1O)c1ccccc1O` [DEHYDROXYMETHYLEPOXYQUINOMICIN]: the inhibition result (in data set [1]; in [2]; in data set [17]; in data set [10]; with ES2 [18]) was “Active” each time. Besides, the Stability entry in data set [15] is listed as “Unstable”.
